Assays:
[1] = biological target: T1, CDK4/Cyclin D3 (Homo sapiens) (UniProt P11802+P30281); test: Inhibition of recombinant full-length human CDK4/cyclinD3 at 500 nM using Rb fragment as substrate measured after 40 mins in presence of [gamma33P]ATP by scintillation counting method relative to control; format: protein-complex assay
How it was run: (§1)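 Percent inhibition of kinase activity at a single compound concentration, measured by the outsourced Eurofins KinaseProfiler panel. Values are the mean of two independent experiments.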

[2] = test system: A549; test: Antiproliferative activity against human A549 cells assessed as inhibition of cell viability at 1 uM after 72 hrs by CCK-8 assay relative to control; format: functional; conditions: A549, 72 h
How it was run: (§2)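 Single-concentration viability screen using CCK-8. Cells were seeded at 3000/well and treated for 72 h. A450 read after 1-4 h with reagent. Percent inhibition calculated against untreated control and blank wells as (Ac−As)/(Ac−Ab)×100%.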

[3] = test system: A549; test: Antiproliferative activity against human A549 cells assessed as inhibition of cell viability at 10 uM after 72 hrs by CCK-8 assay relative to control; format: functional; conditions: A549, 72 h; how it was run: as §2
[4] = biological target: T2, CDK9/cyclin T1 (Homo sapiens) (UniProt O60563+P50750); test: Inhibition of recombinant full-length human CDK9/cyclinT1 at 500 nM using KTFCGTPEYLAPEVRREPRILSEEEQEMFRDFDYIADWC peptide as substrate measured after 40 mins in presence of [gamma33P]ATP by scintillation counting method relative to control; format: protein-complex assay; how it was run: as §1
[5] = test system: NCI-H1299; test: Antiproliferative activity against human H1299 cells assessed as inhibition of cell viability at 1 uM after 72 hrs by CCK-8 assay relative to control; format: functional; conditions: NCI-H1299, 72 h; how it was run: as §2
[6] = test system: NCI-H1299; test: Antiproliferative activity against human H1299 cells assessed as inhibition of cell viability at 10 uM after 72 hrs by CCK-8 assay relative to control; format: functional; conditions: NCI-H1299, 72 h; how it was run: as §2
[7] = biological target: T2, CDK9/cyclin T1 (Homo sapiens); test: Inhibition of recombinant full-length human CDK9/cyclinT1 at 1 uM using KTFCGTPEYLAPEVRREPRILSEEEQEMFRDFDYIADWC peptide as substrate measured after 40 mins in presence of [gamma33P]ATP by scintillation counting method relative to control; format: protein-complex assay; how it was run: as §1
[8] = biological target: T1, CDK4/Cyclin D3 (Homo sapiens); test: Inhibition of recombinant full-length human CDK4/cyclinD3 at 1 uM using Rb fragment as substrate measured after 40 mins in presence of [gamma33P]ATP by scintillation counting method relative to control; format: protein-complex assay; how it was run: as §1
[9] = biological target: CDK9/cyclin T1 (Homo sapiens, UniProt P50750); test: Inhibition of recombinant full-length human CDK9/cyclinT1 using KTFCGTPEYLAPEVRREPRILSEEEQEMFRDFDYIADWC peptide as substrate measured after 40 mins in presence of [gamma33P]ATP by scintillation counting method; format: protein-complex assay
How it was run: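 IC50 against CDK9/cyclin T1, determined by the outsourced Eurofins KinaseProfiler service. Values are the mean of two independent experiments.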

[10] = biological target: T3, CDK6/cyclin D3 (Homo sapiens) (UniProt P30281+Q00534); test: Inhibition of recombinant full-length human CDK6/cyclinD3 at 1 uM using histone H1 as substrate measured after 40 mins in presence of [gamma33P]ATP by scintillation counting method relative to control; format: protein-complex assay; how it was run: as §1
[11] = biological target: T3, CDK6/cyclin D3 (Homo sapiens); test: Inhibition of recombinant full-length human CDK6/cyclinD3 at 500 nM using histone H1 as substrate measured after 40 mins in presence of [gamma33P]ATP by scintillation counting method relative to control; format: protein-complex assay; how it was run: as §1
[12] = test system: MCF7; test: Antiproliferative activity against human MCF7 cells assessed as inhibition of cell viability at 500 nM after 72 hrs by CCK-8 assay relative to control; format: functional; conditions: MCF7, 72 h; how it was run: as §2
[13] = test system: SiHa; test: Antiproliferative activity against human SiHa cells assessed as inhibition of cell viability at 500 nM after 72 hrs by CCK-8 assay relative to control; format: functional; how it was run: as §2
[14] = test system: HepG2; test: Antiproliferative activity against human HepG2 cells assessed as inhibition of cell viability at 500 nM after 72 hrs by CCK-8 assay relative to control; format: functional; conditions: HepG2, 72 h; how it was run: as §2
[15] = test system: MCF7; test: Antiproliferative activity against human MCF7 cells assessed as inhibition of cell viability at 10 uM after 72 hrs by CCK-8 assay relative to control; format: functional; conditions: MCF7, 72 h; how it was run: as §2
[16] = test system: HepG2; test: Antiproliferative activity against human HepG2 cells assessed as inhibition of cell viability at 10 uM after 72 hrs by CCK-8 assay relative to control; format: functional; conditions: HepG2, 72 h; how it was run: as §2
[17] = test system: SiHa; test: Antiproliferative activity against human SiHa cells assessed as inhibition of cell viability at 10 uM after 72 hrs by CCK-8 assay relative to control; format: functional; how it was run: as §2
[18] = biological target: T2, CDK9/cyclin T1 (Homo sapiens); test: Potency index, ratio of ribociclib IC50 to compound IC50 for inhibition of recombinant full-length human CDK9/cyclinT1; format: protein-complex assay

CDK9/cyclin T1, sequence (O60563 whole entry): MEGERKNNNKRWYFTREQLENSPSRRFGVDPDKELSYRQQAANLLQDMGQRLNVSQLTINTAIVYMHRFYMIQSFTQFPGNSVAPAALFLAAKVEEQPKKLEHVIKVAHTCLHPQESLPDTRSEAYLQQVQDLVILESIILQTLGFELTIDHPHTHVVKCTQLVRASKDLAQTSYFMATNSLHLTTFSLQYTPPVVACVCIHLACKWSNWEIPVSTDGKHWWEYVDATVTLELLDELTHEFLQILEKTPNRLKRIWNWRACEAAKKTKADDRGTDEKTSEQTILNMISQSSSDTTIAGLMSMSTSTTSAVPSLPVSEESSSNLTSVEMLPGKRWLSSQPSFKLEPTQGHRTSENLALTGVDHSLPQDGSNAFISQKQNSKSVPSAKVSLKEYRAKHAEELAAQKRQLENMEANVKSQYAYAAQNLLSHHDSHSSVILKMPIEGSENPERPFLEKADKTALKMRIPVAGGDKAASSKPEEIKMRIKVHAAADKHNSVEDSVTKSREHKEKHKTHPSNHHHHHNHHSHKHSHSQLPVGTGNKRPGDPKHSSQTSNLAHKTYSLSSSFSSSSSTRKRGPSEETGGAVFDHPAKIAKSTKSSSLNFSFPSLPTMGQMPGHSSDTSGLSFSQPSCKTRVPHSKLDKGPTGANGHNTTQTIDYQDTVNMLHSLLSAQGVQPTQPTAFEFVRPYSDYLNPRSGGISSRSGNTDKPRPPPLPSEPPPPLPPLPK
CDK9/cyclin T1, sequence (P50750 whole entry): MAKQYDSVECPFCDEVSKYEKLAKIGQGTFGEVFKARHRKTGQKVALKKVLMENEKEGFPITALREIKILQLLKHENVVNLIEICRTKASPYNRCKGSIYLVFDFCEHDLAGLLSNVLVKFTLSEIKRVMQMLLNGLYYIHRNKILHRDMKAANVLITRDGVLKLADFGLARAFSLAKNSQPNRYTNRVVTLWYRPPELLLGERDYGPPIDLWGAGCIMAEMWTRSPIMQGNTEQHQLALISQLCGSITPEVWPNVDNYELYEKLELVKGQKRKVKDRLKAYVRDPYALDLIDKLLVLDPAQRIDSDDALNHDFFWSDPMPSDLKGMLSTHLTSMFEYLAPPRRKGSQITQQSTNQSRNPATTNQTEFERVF

Row | SMILES | inhibition [1] | inhibition at 1 µM [2] | inhibition at 10 µM [3] | inhibition [4] | inhibition at 1 µM [5] | inhibition at 10 µM [6] | inhibition [7] | inhibition [8] | IC50 [9] | inhibition [10] | inhibition [11] | inhibition at 0.5 µM [12] | inhibition at 0.5 µM [13] | inhibition at 0.5 µM [14] | inhibition at 10 µM [15] | inhibition at 10 µM [16] | inhibition at 10 µM [17] | Ratio IC50 [18]
1 | CN(C)C(=O)c1cc2cnc(Nc3ccc(C(=O)NCCCCCCCN=C=S)cc3F)nc2n1C1CCCC1 | 60% | 0.05% | 12.7% | 90% | -9.23% | 35.8% | 92% | 67% | 50 nM | 52% | – | – | – | – | – | – | – | –
2 | CN(C)C(=O)c1cc2cnc(Nc3ccc(C(=O)NCCCCN=C=S)cc3F)nc2n1C1CCCC1 | 76% | -7% | 24.4% | 97% | 28.7% | 78.9% | 96% | 89% | 6 nM | 86% | 38% | – | – | – | – | – | – | –
3 | CN(C)C(=O)c1cc2cnc(Nc3ccc(C(=O)NCCCCCCCN=C=S)cc3)nc2n1C1CCCC1 | 74% | 73.7% | 101% | 99% | 75.7% | 107% | 97% | 83% | 12 nM | 85% | 56% | 85% | 90% | 68% | 99% | 89% | 95% | –
4 | CN(C)C(=O)c1cc2cnc(Nc3ccc(NC(=O)CCCCCCCN=C=S)cc3F)nc2n1C1CCCC1 | 62% | 8.65% | 94.1% | 96% | 7.5% | 14% | 95% | 72% | 25 nM | 49% | – | – | – | – | – | – | – | –
5 | CN(C)C(=O)c1cc2cnc(Nc3ccc(C(=O)NCCCCCCN=C=S)cc3F)nc2n1C1CCCC1 | 68% | -11.8% | 22.9% | 95% | 29.1% | 77.6% | 94% | 89% | 34 nM | 78% | 34% | – | – | – | – | – | – | –
6 | CN(C)C(=O)c1cc2cnc(Nc3ccc(S(=O)(=O)NCCCCCCCN=C=S)cc3)nc2n1C1CCCC1 | 84% | 32.6% | 101% | 97% | 58.9% | 83% | 97% | 86% | 9 nM | 77% | 45% | – | – | – | – | – | – | > 20
7 | CN(C)C(=O)c1cc2cnc(Nc3ccc(C(=O)NCCCCN=C=S)cc3O)nc2n1C1CCCC1 | – | 30.3% | 41.7% | 89% | 10.7% | 51.8% | 91% | 55% | 42 nM | 61% | – | – | – | – | – | – | – | –
8 | CN(C)C(=O)c1cc2cnc(Nc3ccc(C(=O)NCCCN=C=S)cc3F)nc2n1C1CCCC1 | 75% | 16.7% | 60.2% | 98% | 9.27% | 78.5% | 97% | 86% | 10 nM | 82% | 41% | – | – | – | – | – | – | –
9 | CN(C)C(=O)c1cc2cnc(Nc3ccc(C(=O)NCCCCCN=C=S)cc3F)nc2n1C1CCCC1 | 72% | -1.6% | 15.6% | 96% | 36.1% | 86.7% | 96% | 86% | 11 nM | 81% | 30% | – | – | – | – | – | – | –
10 | CN(C)C(=O)c1cc2cnc(Nc3ccc(C(=O)NCCCN=C=S)cc3O)nc2n1C1CCCC1 | – | 55.9% | 73% | 90% | 10.3% | 24.2% | 94% | 46% | 68 nM | 68% | 21% | – | – | – | – | – | – | –
11 | CN(C)C(=O)c1cc2cnc(Nc3ccc(S(=O)(=O)NCCCCCCN=C=S)cc3)nc2n1C1CCCC1 | 78% | 49.5% | 101% | 98% | 42.4% | 70.6% | 96% | 89% | 9 nM | 81% | 41% | – | – | – | – | – | – | > 20
12 | CN(C)C(=O)c1cc2cnc(Nc3cccc(NC(=O)CCCCCCCN=C=S)c3)nc2n1C1CCCC1 | 59% | 44.6% | 96.7% | 98% | 50.6% | 86.9% | 96% | 80% | 15 nM | 74% | 23% | – | – | – | – | – | – | –

Source: ChEMBL document CHEMBL4376814, “Novel cyclin-dependent kinase 9 (CDK9) inhibitor with suppression of cancer stemness activity against non-small-cell lung cancer” (Eur J Med Chem, 2019)
